# Results collected from several papers.
# Lines come from different studies, so protocols differ.
Compound,cell line,effect on,mode,technique,time,notes,IC50
CCCCCC/N=C1\c2cc(C(N)=O)nc3c(N)c(Cl)c(N)c(c23)N1C,Calu-3,cell growth or viability,,,,,0.86 µM
CC[C@@H](C)[C@H](N)C(=O)N1Cc2ccccc2C1,NOMO-1,cell growth or viability,,ATP luminescence,48 h,,4.18 µM
CN1C(=O)c2cc(C(N)=O)nc3c(N)c(Cl)c(N)c1c23,Calu-3,cell growth or viability,,,,,17.6 µM
CC(C)C(=O)SCCCCCCC(=O)Nc1nc(-c2ccccc2)cs1,FaDu,cell growth or viability,,,72 h,,4.29 µM
O=c1[nH]cc(F)c(=O)[nH]1,HEp-2,cell growth or viability,,WST-1,48 h,,9.3 µM
CC(C)[C@H](N)C(=O)N1CCC[C@H]1B(O)O,NOMO-1,cell growth or viability,,ATP luminescence,5 days,,0.031 µM
CC(C)C[C@H](NC(=O)[C@H](Cc1ccccc1)NC(=O)c1cnccn1)B(O)O,SJSA-1,cell growth or viability,,ATP luminescence,,,0.011 µM
CC[C@@]1(O)C(=O)OCc2c1cc1n(c2=O)Cc2cc3ccccc3nc2-1,P388,cell growth or viability,,MTT,96 h,,0.004 µM
O=C(/C=C/c1ccc2ncn(CC3CCCCC3)c(=O)c2c1)NO,SW-620,cell growth or viability,,SRB,48 h,,1.16 µM
COc1ccc(CC(C)NCC(O)c2ccc(O)c(NC=O)c2)cc1 (stereo not shown),THP-1,TNF-α release,inhibitor,,17 h,LPS-stimulated,0.006 µM
O=C(/C=C/c1cccc(S(=O)(=O)Nc2ccccc2)c1)NO,SW-620,cell growth or viability,,SRB,48 h,,3.23 µM
Clc1ccc(N2CCN(Cc3c[nH]c4ncccc34)CC2)cc1,FaDu,cell growth or viability,,,72 h,,> 20 µM
COc1ccc(C(=O)O[C@@H]2CN3Cc4c(cc5c(c4OC)OCO5)[C@@]24C=C[C@H](OC)C[C@@H]34)cc1OC,SAOS-2,cell growth or viability,,WST-1,,,2.1 µM
NCCc1ccc(O)c(O)c1,FaDu,cell growth or viability,,,72 h,,> 20 µM
CC(NCCc1ccc(O)cc1)C(O)c1ccc(O)cc1 (stereo not shown),THP-1,TNF-α release,inhibitor,,17 h,LPS-stimulated,3.5 µM
O=C(/C=C/c1ccc(O)c(O)c1)O[C@@H]1C[C@](O)(C(=O)O)C[C@@H](O)[C@H]1O,HEp-2,cell growth or viability,,WST-1,48 h,,5.1 µM
COc1ccc(CCN(C)CCc2ccc(OC)c(OC)c2)cc1OC,FaDu,cell growth or viability,,,72 h,,> 20 µM
COc1ccc(-c2nc3ccc(C)cc3[nH]2)cc1O,MCF7,cell growth or viability,,MTT,48 h,,23.7 µM
O=C(/C=C/c1ccc2c(=O)n(CC3CCCCC3)cnc2c1)NO,SW-620,cell growth or viability,,SRB,48 h,,1.44 µM
N#Cc1ccc(COC[C@H]2O[C@@H](n3c(NCc4ccc(Cl)c(Cl)c4)nc4c(N)ncnc43)[C@H](O)[C@@H]2O)cc1,FaDu,cell growth or viability,,,72 h,,> 20 µM
O=c1[nH]cc(S(=O)(=O)Nc2cccc(-c3nnc(-c4cccc(Cl)c4)o3)c2)c(=O)[nH]1,NCI-H441,cell growth or viability,,MTT,24 h,,4.29 µM
O=c1c(O)c(-c2ccc(O)c(O)c2)oc2cc(O)cc(O)c12,HEp-2,cell growth or viability,,WST-1,48 h,,10.9 µM
O=[N+]([O-])c1cccc(-c2nc3ccccc3[nH]2)c1,MCF7,cell growth or viability,,MTT,48 h,,24.4 µM
Nc1ccn([C@@H]2O[C@H](CO)[C@@H](O)C2(F)F)c(=O)n1,Panc02,cell growth or viability,,CCK-8,72 h,,0.0341 µM
Nc1c2c(nc3ccccc13)CCCC2O (stereo not shown),FaDu,cell growth or viability,,,72 h,,> 20 µM
COc1ccc(-c2nc3ccc(C)cc3[nH]2)cc1OC,MCF7,cell growth or viability,,MTT,48 h,,> 100 µM
Nc1ncnc2c1ncn2[C@@H]1O[C@H](CO)[C@@H](O)[C@H]1O,HEp-2,cell growth or viability,,WST-1,48 h,,49.1 µM
COc1c(C)c(OS(=O)(=O)c2ccc3ccccc3c2)c(C)c(OS(=O)(=O)c2ccc3ccccc3c2)c1C(=O)/C=C/c1ccccc1,FaDu,cell growth or viability,,SRB,72 h,,> 50 µM
Cc1ccc2nc(-c3ccc(Cl)c(Cl)c3)[nH]c2c1,MCF7,cell growth or viability,,MTT,48 h,,50.8 µM
CC(=O)CC(c1ccccc1)c1c(O)c2ccccc2oc1=O (stereo not shown),FaDu,cell growth or viability,,,72 h,,> 20 µM
Cc1ccc2nc(-c3ccco3)n(Cc3ccccc3)c2c1,MCF7,cell growth or viability,,MTT,,,41.5 µM
CCCC1(C)C(C#N)(C#N)C1(C#N)C#N,THP-1,TNF-α release,inhibitor,,17 h,LPS-stimulated,1.15 µM
Clc1ccc(-c2nc3ccccc3[nH]2)cc1Cl,MCF7,cell growth or viability,,MTT,48 h,,11.1 µM
O=C(/C=C/c1ccc2c(=O)n(Cc3cccc(F)c3)cnc2c1)NO,SW-620,cell growth or viability,,SRB,48 h,,1.67 µM
CN(C)c1ccc(-c2nc3ccccc3[nH]2)cc1,MCF7,cell growth or viability,,MTT,48 h,,> 100 µM
Cc1ccc(O)cc1,B16F0,cell growth or viability,,MTT,48 h,,1900 µM
N#Cc1cc([N+](=O)[O-])c2sc(C(N)=O)[n+]([O-])c2c1,THP-1,TNF-α release,inhibitor,ELISA,17 h,LPS-stimulated,1.95 µM
CCOc1cc(OCC)cc(C(=O)O[C@@H]2CN3Cc4c(cc5c(c4OC)OCO5)[C@@]24C=C[C@H](OC)C[C@@H]34)c1,SAOS-2,cell growth or viability,,WST-1,,,2.8 µM
CCN(CC)CCNC(=O)COc1ccc(OC)cc1,FaDu,cell growth or viability,,,72 h,,> 20 µM
COc1c(C)c(OC)c2c(c1C)OC(c1ccccc1)CC2=O (stereo not shown),FaDu,cell growth or viability,,SRB,72 h,,> 50 µM
COc1cc(Nc2nccc(-c3cnn4nc(OC)ccc34)n2)cc(C(F)(F)F)c1,NCI-H441,cell growth or viability,,ATP luminescence,,,0.57 µM
CC(C)NCC(O)c1cc(O)cc(O)c1 (stereo not shown),THP-1,TNF-α release,inhibitor,,17 h,LPS-stimulated,0.6 µM
CCn1cnc2ccc(/C=C/C(=O)NO)cc2c1=O,SW-620,cell growth or viability,,SRB,48 h,,6.69 µM
